# Source: ChEMBL document CHEMBL4130495, “Design, synthesis and biological evaluations of N-Hydroxy thienopyrimidine-2,4-diones as inhibitors of HIV reverse transcriptase-associated RNase H” (Eur J Med Chem, 2017)
# Experiments:
# [1] = molecular target: Human immunodeficiency virus type 1 reverse transcriptase (Human immunodeficiency virus 1, UniProt Q72547); assay: Inhibition of RNH activity of recombinant HIV1 reverse transcriptase RNase H assessed as reduction in internal cleavage of RNA strand using RNA/DNA duplex substrate HTS-1
# Gag-Pol polyprotein = Gag-Pol polyprotein (Human immunodeficiency virus type 1 group M subtype B (isolate HXB2)(HIV-1), UniProt P04585); assay: Inhibition of polymerase activity of recombinant HIV1 reverse polymerase assessed as reduction in extension of an 18 nucleotide DNA primer using template/primer and dNTPs incubated for 30 mins; parameters: species or system Human immunodeficiency virus 1
# How it was run: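 Recombinant HIV-1 RT (20 nM) was used with 40 nM template/primer (18-nt DNA primer annealed to a 100-nt DNA template) and 10 µM dNTPs in 50 mM Tris pH 7.8, 50 mM NaCl, with 1% DMSO and increasing compound concentrations. Reactions were started with 6 mM MgCl₂, run 30 min at 37 °C, and stopped with 100 mM EDTA. IC50 is reported as mean ± SD of ≥2 independent experiments.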
# [2] = tested on: Human immunodeficiency virus 1; assay: Antiviral activity against HIV1 infected in human P4R5 cells assessed as reduction in viral infection preincubated with cells for 24 hrs followed by viral infection measured after 48 hrs by fluorescence based beta-galactosidase reporter gene based MAGI assay; assay type: functional, organism-based
# P4R5 = assay: Cytotoxicity in human P4R5 cells assessed as reduction in cell viability by MTS assay
# [3] = molecular target: Human immunodeficiency virus type 1 integrase (Human immunodeficiency virus 1, UniProt Q7ZJM1); assay: Inhibition of HIV1 integrase pre-incubated for 10 mins before DNA substrate addition and measured after 30 mins
# Sequence of Human immunodeficiency virus type 1 integrase (Q7ZJM1 whole entry): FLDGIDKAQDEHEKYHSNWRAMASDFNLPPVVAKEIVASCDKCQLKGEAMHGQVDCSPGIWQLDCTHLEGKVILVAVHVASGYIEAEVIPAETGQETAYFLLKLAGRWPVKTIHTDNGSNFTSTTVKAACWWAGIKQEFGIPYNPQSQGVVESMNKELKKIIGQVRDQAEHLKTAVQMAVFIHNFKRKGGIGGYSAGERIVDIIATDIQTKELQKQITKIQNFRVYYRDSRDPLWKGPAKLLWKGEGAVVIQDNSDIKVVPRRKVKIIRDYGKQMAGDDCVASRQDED
Structure (SMILES),IC50 [1] [µM],IC50 (Gag-Pol polyprotein) [µM],EC50 [2] [µM],CC50 (P4R5; P4R5) [µM],IC50 [3] [µM],CC50 (P4R5; P4R5 cells) [µM]
O=c1[nH]c2cc(-c3ccc(Cl)cc3)ccc2c(=O)n1O,0.2,> 10,4.5,9.9,,
Cc1c(C(=O)O)sc2[nH]c(=O)n(O)c(=O)c12,0.1,> 10,> 20,,7.9,> 100
Cc1csc2[nH]c(=O)n(O)c(=O)c12,0.1,> 10,> 20,81,12,
O=c1[nH]c2c(c(=O)n1O)CN(Cc1ccccc1)CC2,,> 10,,,> 100,
O=c1[nH]c2cc(-c3ccccc3)sc2c(=O)n1O,0.1,> 10,11,28,4.5,
O=c1[nH]c2sc(Cc3ccccc3)cc2c(=O)n1O,0.043,> 10,> 20,,5,> 100
O=c1[nH]c2cc(-c3ccc(Cl)cc3)sc2c(=O)n1O,0.07,> 10,> 20,,23,> 100
O=c1[nH]c2scc(-c3ccccc3)c2c(=O)n1O,0.1,> 10,14,,1.3,> 100
Cc1sc2[nH]c(=O)n(O)c(=O)c2c1C,0.1,> 10,8.9,62,8.4,
O=C1Cc2cc(-c3ccccc3)ccc2C(=O)N1O,1.3,> 10,16,19,2,
O=c1[nH]c2scc(-c3ccc(Cl)cc3)c2c(=O)n1O,0.04,> 10,7.4,,2.1,> 100
O=c1[nH]c2cc(-c3ccccc3)ccc2c(=O)n1O,0.2,> 10,3.8,6,11,
O=c1[nH]c2sc(-c3ccccc3)cc2c(=O)n1O,0.084,> 10,> 20,,2.2,> 100
O=c1[nH]c2cc(-c3ccc(F)cc3)sc2c(=O)n1O,0.2,> 10,> 20,,17,> 100
O=c1[nH]c2sccc2c(=O)n1O,0.2,> 10,18,54,35,
